We go through 13 molecules from ChEMBL document CHEMBL1124538, “Mono and bis(bioreductive) alkylating agents: synthesis and antitumor activities in a B16 melanoma model” (J Med Chem, 1989).

The test system of data set [1] is Mus musculus. Kind of data set: Antitumor efficacy against subcutaneously implanted B16 melanoma tumor in BDF1 hybrid mice, administered intraperitoneally with 20 mg/kg of compound. It counts as functional. The gist of the method: (§1)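 Female BDF1 mice received 0.5 mL B16 tumor brei sc into the shaved dorsoscapular area; the brei was a 1:10 w/v dilution in HBSS from tumor passaged sc in C57BL/6 mice. Dosing was ip for 9 consecutive days once the tumor was palpable, in saline, 0.3% Klucel or 0.33% Klucel/NaHCO3. Mice were observed daily for up to 120 days. %T/C is median survival treated/control (NCI Instruction 14); active if ≥140.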

Data set [2] has as its system Mus musculus. Kind of data set: (§2) Antitumor efficacy against subcutaneously implanted B16 melanoma tumor in BDF1 hybrid mice, administered intraperitoneally with 10 mg/kg of compound. It counts as functional. Put shortly: as §1
The subject of data set [3] is B16. The description is as §2. The class given is functional, Mus musculus. Put shortly:
as §1

The subject of data set [4] is B16. Kind of data set: Percent B16 melanoma growth inhibition at dose 20 mg/kg in mice. The class given is functional, Mus musculus. To be noted: for inhibition in vivo at 20 mg/kg: Mus musculus, B16, dose 20 mg/kg. Put shortly:
(§3)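 B16 brei (1:10 w/v in HBSS, 0.5 mL) was implanted sc into female BDF1 mice. Mice got ip doses for 9 consecutive days after the tumor became palpable, in saline, 0.3% Klucel or 0.33% Klucel/NaHCO3. Serial tumor diameters were measured. Inhibition = 100 − [(change in average tumor diameter, treated/control) × 100]; active if ≥25%.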

The subject of data set [5] is B16. Kind of data set: (§4) Percent B16 melanoma growth inhibition at dose 10 mg/kg in mice. The class given is functional, Mus musculus. Particulars: for inhibition in vivo at 10 mg/kg: Mus musculus, B16, dose 10 mg/kg; for Inhibition: dose 10 mg/kg. Put shortly: as §3
For data set [6], the system named is Mus musculus. The data set is described as §4. The class given is functional. Particulars: B16, dose 10 mg/kg. The gist of the method: as §3
For data set [7], the system named is Mus musculus. Kind of data set: Compound was tested for increase in life span of P388 leukemia bearing mice at dose of 40 mg/Kg; Showed Toxicity, and weight loss. The class given is organism-based. To be noted: in vivo.
For data set [8], the system named is Mus musculus. As to the kind of experiment: Compound was tested for increase in life span of P388 leukemia bearing mice at dose of 20 mg/Kg; Showed Toxicity, and weight loss. To be noted: in vivo. The class given is organism-based.
Data set [9] deals with B16. As to the kind of experiment: Percent B16 melanoma growth inhibition at dose 4 mg/kg in mice. The class given is functional. Particulars: Mus musculus. Put shortly:
as §3

Data set [10] relates to Mus musculus. As to the kind of experiment: Compound was tested for increase in life span of P388 leukemia bearing mice at dose of 5 mg/Kg; Did nto increase significantly. It counts as functional, organism-based.
Data set [11] deals with Mus musculus. As to the kind of experiment: Compound was tested for increase in life span of P388 leukemia bearing mice at dose of 10 mg/Kg; Did nto increase significantly. It counts as functional, organism-based.
Data set [12] concerns Mus musculus. As to the kind of experiment: Antitumor efficacy against subcutaneously implanted B16 melanoma tumor in BDF1 hybrid mice, administered intraperitoneally with 4 mg/kg of compound. The class given is functional. Put shortly: as §1

The term T/C denotes the ratio of treated to control. A word on the inhibition in vivo: it is the relative decrease from the control value, in per cent. Low readings indicate little suppression, high ones strong suppression. Usually Inhibition stands for the drop in the measured response relative to a control, in per cent. Higher therefore signals a response far below the control.

“And” between values parts separate entries of the source, which are not always exact repeats. Equal entries are not always repeated.

On to `O=C1C=CC(=O)C(COC(=O)CCC(=O)O)=C1`, for which the T/C in the data set on Mus musculus [1] worked out at 115%; in the data set with Mus musculus [2], 164%; with B16 [3], 130%. Moreover, the inhibition in vivo at 20 mg/kg in the data set with B16 [4] amounted to 19%. In the data set on B16 [5], this molecule displayed an inhibition in vivo at 10 mg/kg of 27%. In the data set on B16 [5], this molecule yielded an Inhibition of 32%.

As for `O=C1C=C(CBr)C(=O)C(CBr)=C1`, in the data set with Mus musculus [2], the T/C amounted to 105%. Also, testing at 10 mg/kg in the data set with B16 [5] gave an inhibition in vivo of 24%.

In turn, `COC1=CC(=O)C(COC(C)=O)=CC1=O` yielded a T/C in the data set on Mus musculus [2] of 110%. The inhibition in vivo at 10 mg/kg in the data set on B16 [5] stood at 0%.

As for `O=C(O)CCC(=O)OCC1=CC(=O)C(COC(=O)CCC(=O)O)=CC1=O`, the T/C in the data set with Mus musculus [2] (10 mg/kg) is 115% and 111%. In the data set on B16 [5], this molecule yielded an inhibition in vivo at 10 mg/kg of 38% and an Inhibition of 19%.

For `O=C1C=C(CCl)C(=O)C=C1CCl`, in the data set on Mus musculus [2], the T/C was 104%. In the data set with Mus musculus [6], this molecule yielded an inhibition in vivo at 10 mg/kg of 4%.

In the data set on Mus musculus [2], `CC(=O)OCC1=CC(=O)C=C(COC(C)=O)C1=O` yielded a T/C of 100%. The inhibition in vivo at 10 mg/kg in the data set with B16 [5] came out at 13%.

With `O=C1C=C(CCC2=CC(=O)C(CBr)=CC2=O)C(=O)C=C1CBr`, the T/C in the data set with Mus musculus [2] was determined as 102%. This molecule had an inhibition in vivo at 10 mg/kg in the data set with B16 [5] of 16%.

Regarding `O=C1C=C(COC(=O)CCC(=O)O)C(=O)C(COC(=O)CCC(=O)O)=C1`, the T/C with Mus musculus [1] (20 mg/kg) is 110% and 130%. The molecule also returned an inhibition in vivo at 20 mg/kg with B16 [4] of 23%. In the data set with B16 [4] (dose 20 mg/kg), this molecule returned an Inhibition of 29%.

As for `O=C(O)CCC(=O)OCC1=CC(=O)C(CCC2=CC(=O)C(COC(=O)CCC(=O)O)=CC2=O)=CC1=O`, in the data set with Mus musculus [2] (10 mg/kg), the T/C was 123% and 106%.

`O=C1C=C(CBr)C(=O)C=C1CBr`: the T/C in the data set on Mus musculus [2] (10 mg/kg) was 140% and 118%. Further, in the data set on B16 [5], the inhibition in vivo at 10 mg/kg is 20% and the Inhibition worked out at 30%.

On to `CC(=O)OCC1=CC(=O)C(CCC2=CC(=O)C(COC(C)=O)=CC2=O)=CC1=O`, for which the T/C with Mus musculus [2] worked out at 129%. For the same molecule, the inhibition in vivo at 10 mg/kg in the data set with B16 [5] came to 16%.

With `CC(=O)OCC1=CC(=O)C=CC1=O`, the Increase in life-span entry in the data set with Mus musculus [7], in the data set with Mus musculus [8], with Mus musculus [10] and with Mus musculus [11] was “Did nto increase significantly” in each case. For the same molecule, the inhibition in vivo at 4 mg/kg in the data set with B16 [9] worked out at 31%. In addition, the T/C was 142% in the data set on Mus musculus [1] and 144% in the data set with Mus musculus [12]. In the data set on B16 [4], this molecule yielded an inhibition in vivo at 20 mg/kg of 63%.

Consider `O=C1C=C(CO)C(=O)C(CO)=C1`, for which the T/C in the data set on Mus musculus [1] worked out at 171%; in the data set with Mus musculus [2] it was 90%. The molecule further displayed an inhibition in vivo at 20 mg/kg with B16 [4] of 36%. This molecule also came in with an inhibition in vivo at 10 mg/kg in the data set on B16 [5] of 19%.
